ABCB1 inh – inhibitors of human ABCB1 transporter, ABCG2 counter-screen | P08183 | CCRF-Adr cells, JC-1 efflux, flow cytometry | inhibition, % at 6.6 µM | 190,000 compounds, 0.067% hits | AID 1326; in the data active = inhibition above about 40%;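 note: 0% = vehicle and 100% = reference inhibitor; higher value means more JC-1 retained so stronger ABCB1 efflux block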
ABCG2 block – human ABCG2 inhibition, ABCB1 as counter-screen | Q9UNQ0 | inhibition, % at 6.6 µM | IgMXP3 cells, JC-1 efflux, flow cytometry | 190,000 compounds, 0.1% hits;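 active = inhibition above 80%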;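 note: 0% = DMSO and 100% = nicardipine control wells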
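material = IgMXP3 (ABCG2) plus far-red-tagged CCRF-Adr (ABCB1) cells | amount = 3 million cells/mL, equal mix of both lines | also added = JC-1 transporter substrate | dosing = one concentration, 6.6 µM final | schedule = 10 min at 25 °C | measured by = flow cytometric JC-1 green MFI at 530 nm | read-out basis = percent efflux inhibition, scaled nicardipine 100% to DMSO 0%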
ROMK primary – human ROMK K+ channel modulation, primary screen; P48048; Tet-inducible ROMK, thallium flux fluorescence; actives lie on both sides; B-score at 10 µM; 130,000 compounds, 2% hits; AID 1918;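 active = signal ratio slope over the read window, or its plate-corrected B-score, at least 3 SD from the plate mean, either direction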;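 note: B-score of the F/F0 ratio slope over 7 to 12 s after thallium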
Target sequence (P48048 whole entry, looked up): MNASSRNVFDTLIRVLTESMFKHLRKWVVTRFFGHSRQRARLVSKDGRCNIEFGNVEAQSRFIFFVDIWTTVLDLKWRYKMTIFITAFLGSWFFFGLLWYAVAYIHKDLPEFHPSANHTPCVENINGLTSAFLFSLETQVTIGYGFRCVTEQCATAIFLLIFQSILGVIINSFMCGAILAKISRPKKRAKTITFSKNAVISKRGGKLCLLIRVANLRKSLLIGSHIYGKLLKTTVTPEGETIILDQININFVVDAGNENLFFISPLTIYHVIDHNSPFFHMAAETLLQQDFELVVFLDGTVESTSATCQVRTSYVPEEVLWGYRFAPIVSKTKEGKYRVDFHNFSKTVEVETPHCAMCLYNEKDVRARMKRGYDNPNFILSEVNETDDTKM
Ins promoter up – MIN6 insulin promoter up-regulation; MIN6 insulin promoter-GFP reporter, high-content imaging; hits give high values; z-score at 5 µM; 190,000 compounds, 0.3% hits;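 active = z-score above 3 at 5 µM with at least 500 cells counted in the well; inconclusive = wells under 500 cells, flagged as cytotoxic or low count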
sdo1 growth – compounds rescuing growth of sdo1-depleted yeast, bone marrow failure model. S. cerevisiae sdo1-depleted JHY4D growth rescue, OD600 30 h; hits give high values; pdr5 snq2 efflux-pump mutant strain. z-score at 10 µM. 140,000 compounds, 0.21% hits. AID 817;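 active = z-score above 3 at both the 24 hr and the 30 hr optical density reads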;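 note: z-score against mean and SD of all compound wells on the same plate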
Autophagy HCS – alters autophagy in cells | calls only at 10 µM (by protocol) | AID 463193 | 190,000 compounds, 0.98% hits | MEF GFP-LC3 puncta imaging; test concentration mostly 10 µM;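 active = percentage of spot-positive cells more than 3 SD above its plate mean, without a fluorescence outlier flag or 80% toxicity; inconclusive = no clear call, values can overlap the other calls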;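 note: spot-positive cell cutoff set from DMSO-treated cells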
ROMK retest – retested hit modulating human ROMK potassium channel; shares compounds with ROMK primary; ROMK thallium flux, fluorescence ratio; hits give low values; normalized thallium flux (F/F0 slope) at 10 µM; 3,000 compounds, 54% hits; AID 1917;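 active = Flux at 10 µM at least 3 SD below or above vehicle control mean in one or both replicates; inconclusive = no clear call, values can overlap the other calls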
* = called active by the depositor. Hits are enriched below; roughly 2.3% of the tested compounds scored in any of these assays.

Results for O=C(Nc1nc(-c2cccs2)c(C(=O)C(F)(F)F)s1)c1ccco1 ?
ABCB1 inh: 0; ABCG2 block: -1; ROMK primary: 0.62; Ins promoter up: -0.24; Autophagy HCS: inactive

How did Cc1nn(C)c(C(=O)Sc2cccc(Cl)c2)c1[N+](=O)[O-] do in these assays?
ROMK primary: -2.9*; Ins promoter up: 0.45; ROMK retest: 0.064*

What do the screens show for `COc1cc(CNc2ccc(C)c(C)c2)cc(OC)c1OC`?
ABCB1 inh: 1; ABCG2 block: 3; ROMK primary: 3.4*; Ins promoter up: -0.57; sdo1 growth: 0.35; Autophagy HCS: inactive; ROMK retest: 0.093

What do the screens show for `Fc1ccc(-c2cnn3c(-c4cccs4)ccnc23)cc1`?
ABCB1 inh: 0; ABCG2 block: 5; ROMK primary: -2.3*; Ins promoter up: 1.7; Autophagy HCS: inactive; ROMK retest: 0.063*

Results for O=C(Nc1cccc(N=Cc2cc(Br)cc(Br)c2O)c1)c1ccco1 ?
ABCB1 inh: -1; ABCG2 block: 2; sdo1 growth: -0.44; Autophagy HCS: inactive; ROMK retest: 0.11*

Results for CSc1nc(C)cc(OCC(=O)N/N=C/c2ccccc2O)n1 ?
ABCB1 inh: 1; ABCG2 block: 13; ROMK primary: 2.9*; Ins promoter up: 0.27; sdo1 growth: -0.26; Autophagy HCS: inactive; ROMK retest: 0.081

How did Nc1nc(SCc2ccccc2Cl)nc2nc3c(cc12)CCCC3 do in these assays?
ABCB1 inh: 0; ABCG2 block: 0; ROMK primary: 1.4; Ins promoter up: -0.17; sdo1 growth: -2.2; Autophagy HCS: inactive

Results for Cc1ccc2c(c1)Sc1c(ccc3ccccc13)N2 ?
Ins promoter up: 1.4

Results for O=C(c1cccc(COc2cccc3ccccc23)c1)N1CCCC1 ?
ABCB1 inh: 1; ABCG2 block: 2; ROMK primary: -3.5*; Ins promoter up: -0.09; sdo1 growth: -1.5; Autophagy HCS: inactive; ROMK retest: 0.087

What do the screens show for `CCOC(=O)c1c(-c2ccccc2Cl)csc1NC(=O)CSc1nc(C)cc(=O)[nH]1`?
ABCB1 inh: -1; ABCG2 block: -2; ROMK primary: -0.35; Ins promoter up: -0.02; sdo1 growth: -0.14; Autophagy HCS: inactive

Results for O=S(=O)(Cc1ccccc1)Nc1ccc(S(=O)(=O)NCC2CCCO2)cc1 (stereo not drawn) ?
ABCB1 inh: 0; ABCG2 block: 0; Ins promoter up: -0.03; sdo1 growth: 1.4; Autophagy HCS: inactive; ROMK retest: 0.084

Results for Cc1cc(CSc2nc(C)cc(=O)[nH]2)c2ncccc2c1 ?
ABCB1 inh: 0; ABCG2 block: 0; ROMK primary: -11*; Ins promoter up: -0.33; Autophagy HCS: inactive; ROMK retest: 0.078

Results for Nc1nn(-c2ccccc2)c(N)c1N=Nc1cccc(F)c1 ?
ROMK primary: 3.4*; Ins promoter up: -1.4; ROMK retest: 0.086

Results for COc1ccccc1C(=O)Nc1ccc2c(c1)nc(CN1CCCCC1)n2C ?
ABCB1 inh: 1; ABCG2 block: 6; ROMK primary: -0.96; Ins promoter up: 0.54; Autophagy HCS: inactive

How did COc1cc(/C=C2\CC/C(=C\c3ccc(OCCO)c(OC)c3)C2=O)ccc1OCCO do in these assays?
ABCB1 inh: 29; ABCG2 block: 39; ROMK primary: -2.4*; Ins promoter up: 1.6; Autophagy HCS: inactive; ROMK retest: inconclusive

How did CC(=O)Oc1ccccc1C1OC(=O)c2ccccc2N1C(C)=O (stereo not drawn) do in these assays?
ABCB1 inh: 1; ABCG2 block: 1; ROMK primary: 0.91; Ins promoter up: 0.62; sdo1 growth: 0.92; Autophagy HCS: inactive; ROMK retest: 0.087

How did Cc1ccc(NC(=O)/C=C/c2ccco2)nc1 do in these assays?
ABCB1 inh: 0; ABCG2 block: 6; ROMK primary: 4.5*; Ins promoter up: -0.15; sdo1 growth: 2; Autophagy HCS: inactive; ROMK retest: 0.09

Results for O=C(CN(Cc1ccco1)C(=O)Cn1nnc(-c2cccs2)n1)NCC1CCCO1 (stereo not drawn) ?
ABCB1 inh: 1; ABCG2 block: 2; ROMK primary: 1.3; Ins promoter up: -0.97; Autophagy HCS: inactive
